pIC50: −log10 of the molar value. ≈ marks a conversion by molar mass, not a printed value. Calls of active or inactive are those of the source. The rule behind the calls is not given here.
Assays:
A549 [1] = test: Cytotoxicity against human A549 cells at >10 uM after 48 hrs by SRB assay; type: functional, cell-based
HeLa [2] = test: Cytotoxicity against human HeLa cells after 48 hrs by SRB assay; type: functional, cell-based
Outline: (§1)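 Cells plated 24 h, then exposed to serial dilutions up to 20 μg/mL for 48 h at 37 °C in 5% CO2. They were fixed with cold 50% TCA for 1 h at 4 °C, stained with 0.4% SRB in 1% acetic acid for 15 min, and the bound dye was dissolved in 10 mM Tris base. Absorbance was read at 560 nm. IC50 was taken from triplicate tests.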

SMMC-7721 [3] = test: Cytotoxicity against human SMMC7721 cells at >10 uM after 48 hrs by SRB assay; type: functional, cell-based
Staphylococcus aureus = test: Antibacterial activity against Staphylococcus aureus CGMCC1.2465 after 24 hrs by turbidimetric method; type: functional; conditions: for MIC50: CGMCC1.2465, 24 h
Outline: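 Inoculum was adjusted by OD620 to McFarland 0.5 and diluted to 1 × 10^6 cfu/mL. It was exposed to serial dilutions up to 25 μg/mL in Mueller-Hinton broth at 37 °C for 24 h, and absorbance was read at 620 nm. MIC50 was taken from triplicate tests. Ampicillin was the reference.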

Candida albicans = test: microbe, parasite or virus in culture; type: functional; conditions: CGMCC 2.2086, 24 h
SMMC-7721 [4] = test: Cytotoxicity against human SMMC7721 cells after 48 hrs by SRB assay; type: functional, cell-based; conditions: SMMC-7721, 48 h
Outline: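 Cells seeded 24 h, then exposed to serial dilutions (top concentration 20 μg/mL) for 48 h at 37 °C, 5% CO2. Fixed with ice-cold 50% TCA at 4 °C for 1 h, stained 15 min with 0.4% SRB in 1% acetic acid, dye solubilized in 10 mM Tris base, absorbance at 560 nm. Triplicate; IC50 reported. Paclitaxel and camptothecin as positive controls.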

HeLa [5] = test: Cytotoxicity against human HeLa cells at >10 uM after 48 hrs by SRB assay; type: functional, cell-based
A549 [6] = test: Cytotoxicity against human A549 cells after 48 hrs by SRB assay; type: functional, cell-based; conditions: A549, 48 h; outline: as §1

SMILES	Activity (A549 [1])	pIC50 (HeLa [2])	Activity (SMMC-7721 [3])	further results
CC(=O)O[C@@H]1C[C@@H](C(C)C)[C@]2(CO)CC[C@@]3(C)[C@H]4C(=CC[C@]3(C)[C@@H]12)[C@@]1(C)C=CC(=O)C(C)(C)[C@@H]1C[C@@H]4O	inactive	5.10	inactive	–
CC(=O)OC[C@@]12CC[C@@]3(C)[C@H]4C(=CC[C@]3(C)[C@H]1[C@H](O)C[C@H]2C(C)C)[C@@]1(C)CC[C@H](O[C@@H]2O[C@H](CO[C@@H]3O[C@H](CO)[C@@H](O)[C@H](O)[C@H]3O)[C@@H](O)[C@H](O)[C@H]2O)C(C)(C)[C@@H]1C[C@@H]4O	inactive	5.66	inactive	–
CC(=O)OC[C@H]1O[C@@H](Oc2cc3c(c(O)c2C)C(=O)c2ccc(O)cc2C3=O)[C@H](O[C@@H]2O[C@@H](C)[C@H](O)[C@@H](O)[C@H]2O)[C@@H](O)[C@@H]1O	inactive	5.38	inactive	–
O=C1c2ccccc2C(=O)c2cc(CO)c(O)cc21	inactive	5.52	inactive	–
Cc1c(O)cc2c(c1O)C(=O)c1ccc(O)cc1C2=O	–	–	–	MIC50 (Staphylococcus aureus): 21.5 µM (≈ 5.81 µg/mL)
COC1=CC(=O)c2ccccc2C1=O [2-Methoxy-1,4-naphthoquinone]	inactive	–	–	Activity (Staphylococcus aureus): inactive; MIC50 (Candida albicans): 16 µM (≈ 3.01 µg/mL); pIC50 (SMMC-7721 [4]): 5.37; Activity (HeLa [5]): inactive
CC1(C)S[C@@H]2[C@H](NC(=O)[C@H](N)c3ccccc3)C(=O)N2[C@H]1C(=O)O [AMPICILLIN]	–	–	–	MIC50 (Staphylococcus aureus): 0.1 µM (≈ 0.0349 µg/mL)
CC[C@@]1(O)C(=O)OCc2c1cc1n(c2=O)Cc2cc3ccccc3nc2-1 [CAMPTOTHECIN]	–	–	–	pIC50 (SMMC-7721 [4]): 8.52
Clc1ccc(COC(Cn2ccnc2)c2ccc(Cl)cc2Cl)c(Cl)c1 (stereo not drawn) [MICONAZOLE NITRATE]	–	–	–	MIC50 (Candida albicans): 0.9 µM
CC(=O)O[C@H]1C(=O)[C@@]2(C)[C@H]([C@H](OC(=O)c3ccccc3)[C@]3(O)C[C@H](OC(=O)[C@H](O)[C@@H](NC(=O)c4ccccc4)c4ccccc4)C(C)=C1C3(C)C)[C@]1(OC(C)=O)CO[C@@H]1C[C@@H]2O [PACLITAXEL]	–	6.22	–	–
CC(=O)O[C@@H]1C[C@@H](C(C)C)[C@]2(CO)CC[C@@]3(C)[C@H]4C(=CC[C@]3(C)[C@@H]12)[C@@]1(C)CC[C@H](O)C(C)(C)[C@@H]1C[C@@H]4O [RUBIARBONOL G]	–	5.66	inactive	MIC50 (Staphylococcus aureus): > 25 µM; MIC50 (Candida albicans): 10.8 µM (≈ 5.58 µg/mL); pIC50 (A549 [6]): 5.15
CC(C)[C@@H]1C[C@@H](O)[C@H]2[C@@]1(C)CC[C@@]1(C)C3=CC[C@H]4C(C)(C)[C@@H](O)CC[C@]4(C)C3=CC[C@]21C [RUBIYUNNANOL A]	–	–	inactive	pIC50 (A549 [6]): 5.01; pIC50 (HeLa [5]): < 5.00
CC(C)[C@@H]1CC=C2[C@@]1(C)CC[C@@]1(C)[C@H]3C(=CC[C@]21C)[C@@]1(C)CC[C@H](O)C(C)(C)[C@@H]1C[C@@H]3O [RUBIYUNNANOL B]	–	5.28	inactive	pIC50 (A549 [6]): 5.09
